Data taken from ChEMBL document CHEMBL3877270, “Biological and structural studies of phosphonium 'masked thiolate' compounds” (Eur J Med Chem, 2017).

Assays:
[1] = Cytotoxicity against human PC3 cells measured at 72 hrs post dose by Celltiter-Glo luminescent cell viability assay; format: functional, cell-based; conditions: PC-3, 72 h
Method in brief: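 PC3 cells (ATCC; DMEM GlutaMAX high glucose, 10% heat-inactivated FBS, pen/strep, 37 °C, 5% CO2) seeded 10,000/well, adhered overnight, then exposed 0–1000 µM for 24, 48, 72 h. Viability by CellTiter-Glo ATP luminescence after 30 min room-temperature equilibration. Vehicle controls at 0.1–0.001% DMSO. Quadruplicate wells, 3 independent experiments (n = 12). Normalised to control; IC50 from curve fit.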

[2] = Aqueous solubility of the compound; format: physicochemical; conditions: buffer
[3] = Drug uptake in human PC3 cells measured after 30 mins by MALDI-TOF-MS analysis; format: ADME, cell-based; conditions: pc-3, 0.5 h
Method in brief: (§1)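 Trypsinised PC3 cells washed in PBS, resuspended in low-K+ HEPES buffer pH 7.4, 0.5×10^6 cells incubated with compound at 5 µM final, 37 °C, 0–120 min. Cells washed in cold PBS, lysed in cold water, lysate spiked with tetraphenylphosphonium bromide internal standard, α-CHCA matrix, positive-ion MALDI-TOF-MS. Amount from calibration curve built in PC3 lysate; triplicate analyses, three independent experiments.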

[4] = Drug uptake in human PC3 cells measured after 10 mins by MALDI-TOF-MS analysis; format: ADME, cell-based; conditions: pc-3, 10 min; method in brief: as §1
[5] = Drug uptake in rat C6 cells at 10 uM measured after 10 to 90 mins by MALDI-TOF-MS analysis relative to tetraphenylphosphonium cation; format: ADME, cell-based; conditions: c6, 10 µM
[6] = Drug uptake in human PC3 cells measured after 90 mins by MALDI-TOF-MS analysis; format: ADME, cell-based; conditions: pc-3, 1.5 h; method in brief: as §1

| SMILES | IC50 [1] [µM] | solubility [2] | also measured |
| --- | --- | --- | --- |
| CC(=O)SCCC[P+](c1ccccc1)(c1ccccc1)c1ccccc1.[Br-] | 67 | Soluble | Drug uptake [3]: Active; Drug uptake [4]: Active |
| Fc1ccc([P+](c2ccccc2)(c2ccccc2)c2ccccc2)cc1 [BFPET] |  |  | Drug uptake [5]: 80% |
| CC(=O)SCCC[P+](c1ccc(F)cc1)(c1ccc(F)cc1)c1ccc(F)cc1.[Br-] | 252 | Soluble | Drug uptake [6]: Active |
| C/C(N)=C/[P+](c1ccccc1)(c1ccccc1)c1ccccc1 | 8 |  |  |
| Cc1ccc(-c2nc([P+](c3ccccc3)(c3ccccc3)c3ccccc3)c[se]2)cc1 | 0.4 |  |  |
